Changes are numbered by the printed parent chain. Active and inactive are the calls of the source. No cut-off for these calls is given here.
Experiments:
[1] = target: T1, Discoidin domain-containing receptor 2 (Homo sapiens, UniProt Q16832); assay: Inhibition of DDR2 (unknown origin) after 1 hr by time resolved fluorescence method
T1 sequence (Q16832 whole entry): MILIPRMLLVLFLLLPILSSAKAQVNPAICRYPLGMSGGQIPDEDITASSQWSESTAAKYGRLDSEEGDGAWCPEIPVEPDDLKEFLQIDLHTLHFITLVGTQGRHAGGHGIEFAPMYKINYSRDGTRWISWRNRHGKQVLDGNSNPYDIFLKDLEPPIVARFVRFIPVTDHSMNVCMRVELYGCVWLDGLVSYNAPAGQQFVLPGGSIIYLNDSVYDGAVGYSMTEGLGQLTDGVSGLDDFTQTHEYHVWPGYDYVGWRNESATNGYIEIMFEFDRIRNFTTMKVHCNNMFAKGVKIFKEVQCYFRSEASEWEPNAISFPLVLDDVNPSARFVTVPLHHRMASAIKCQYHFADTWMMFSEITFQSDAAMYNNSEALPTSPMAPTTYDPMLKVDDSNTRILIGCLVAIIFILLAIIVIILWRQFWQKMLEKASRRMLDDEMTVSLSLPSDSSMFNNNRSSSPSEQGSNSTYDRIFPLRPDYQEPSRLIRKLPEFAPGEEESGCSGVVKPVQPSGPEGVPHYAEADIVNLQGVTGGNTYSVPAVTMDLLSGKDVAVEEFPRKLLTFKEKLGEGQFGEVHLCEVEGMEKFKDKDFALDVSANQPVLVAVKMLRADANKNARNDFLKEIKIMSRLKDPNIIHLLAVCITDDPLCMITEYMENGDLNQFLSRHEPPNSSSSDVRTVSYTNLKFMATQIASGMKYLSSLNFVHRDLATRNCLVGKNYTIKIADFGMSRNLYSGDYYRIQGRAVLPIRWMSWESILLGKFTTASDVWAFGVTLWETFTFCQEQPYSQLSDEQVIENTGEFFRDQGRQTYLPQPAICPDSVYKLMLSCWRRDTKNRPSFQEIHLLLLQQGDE

[2] = target: Proto-oncogene tyrosine-protein kinase Src (Homo sapiens) (UniProt P12931); assay: Inhibition of c-Src (unknown origin) using biotinylated HER2 peptide as substrate at 10 uM by time resolved fluorescence method
Proto-oncogene tyrosine-protein kinase Src (Homo sapiens), sequence (P12931 2-536 limits assumed): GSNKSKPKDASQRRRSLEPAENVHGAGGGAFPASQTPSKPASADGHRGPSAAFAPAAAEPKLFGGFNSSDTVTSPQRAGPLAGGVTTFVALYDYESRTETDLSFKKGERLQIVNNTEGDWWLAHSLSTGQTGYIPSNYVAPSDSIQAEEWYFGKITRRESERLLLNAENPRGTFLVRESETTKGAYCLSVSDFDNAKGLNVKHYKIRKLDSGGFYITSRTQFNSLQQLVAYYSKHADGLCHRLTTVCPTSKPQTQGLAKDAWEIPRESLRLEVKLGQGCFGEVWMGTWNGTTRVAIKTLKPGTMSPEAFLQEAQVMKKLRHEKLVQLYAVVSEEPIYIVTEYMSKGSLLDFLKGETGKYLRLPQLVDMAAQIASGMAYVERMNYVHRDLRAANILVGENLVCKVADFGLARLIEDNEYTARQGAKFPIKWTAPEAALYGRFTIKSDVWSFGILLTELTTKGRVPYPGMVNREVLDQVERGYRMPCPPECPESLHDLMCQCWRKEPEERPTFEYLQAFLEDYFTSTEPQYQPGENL

[3] = target: T2, Mast/stem cell growth factor receptor Kit (Homo sapiens, UniProt P10721); assay: Inhibition of c-Kit (unknown origin) using biotinylated HER2 peptide as substrate by time resolved fluorescence method
T2 sequence (P10721 whole entry, the tested form may be a part): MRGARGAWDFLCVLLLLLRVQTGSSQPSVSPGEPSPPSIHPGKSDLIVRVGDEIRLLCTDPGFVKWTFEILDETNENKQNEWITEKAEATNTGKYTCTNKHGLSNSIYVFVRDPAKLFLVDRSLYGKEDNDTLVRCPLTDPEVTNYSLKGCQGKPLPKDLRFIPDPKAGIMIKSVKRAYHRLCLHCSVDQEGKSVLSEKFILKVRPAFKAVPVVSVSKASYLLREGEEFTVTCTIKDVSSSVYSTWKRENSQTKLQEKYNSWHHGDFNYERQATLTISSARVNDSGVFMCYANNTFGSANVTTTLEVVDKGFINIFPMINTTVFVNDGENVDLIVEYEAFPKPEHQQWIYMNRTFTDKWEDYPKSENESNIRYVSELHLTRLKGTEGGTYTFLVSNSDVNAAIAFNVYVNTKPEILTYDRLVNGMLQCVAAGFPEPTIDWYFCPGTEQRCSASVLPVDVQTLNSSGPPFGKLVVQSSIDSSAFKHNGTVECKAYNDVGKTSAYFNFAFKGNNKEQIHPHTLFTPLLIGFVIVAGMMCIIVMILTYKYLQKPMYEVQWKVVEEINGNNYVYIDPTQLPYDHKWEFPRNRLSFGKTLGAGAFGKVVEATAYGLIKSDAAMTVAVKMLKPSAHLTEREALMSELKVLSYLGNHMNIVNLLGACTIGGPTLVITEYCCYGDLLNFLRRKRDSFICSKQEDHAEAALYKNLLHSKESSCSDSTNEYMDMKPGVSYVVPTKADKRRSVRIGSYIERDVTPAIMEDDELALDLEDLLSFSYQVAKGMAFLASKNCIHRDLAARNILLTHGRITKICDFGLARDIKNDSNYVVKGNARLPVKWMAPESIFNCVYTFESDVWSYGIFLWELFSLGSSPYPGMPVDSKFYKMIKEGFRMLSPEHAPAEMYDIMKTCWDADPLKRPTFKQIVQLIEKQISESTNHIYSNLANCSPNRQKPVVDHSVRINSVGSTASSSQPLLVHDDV

[4] = target: T3, Epithelial discoidin domain-containing receptor 1 (Homo sapiens, UniProt Q08345); assay: Inhibition of DDR1 (unknown origin) after 1 hr by time resolved fluorescence method
T3 sequence (Q08345 whole entry, the tested form may be a part): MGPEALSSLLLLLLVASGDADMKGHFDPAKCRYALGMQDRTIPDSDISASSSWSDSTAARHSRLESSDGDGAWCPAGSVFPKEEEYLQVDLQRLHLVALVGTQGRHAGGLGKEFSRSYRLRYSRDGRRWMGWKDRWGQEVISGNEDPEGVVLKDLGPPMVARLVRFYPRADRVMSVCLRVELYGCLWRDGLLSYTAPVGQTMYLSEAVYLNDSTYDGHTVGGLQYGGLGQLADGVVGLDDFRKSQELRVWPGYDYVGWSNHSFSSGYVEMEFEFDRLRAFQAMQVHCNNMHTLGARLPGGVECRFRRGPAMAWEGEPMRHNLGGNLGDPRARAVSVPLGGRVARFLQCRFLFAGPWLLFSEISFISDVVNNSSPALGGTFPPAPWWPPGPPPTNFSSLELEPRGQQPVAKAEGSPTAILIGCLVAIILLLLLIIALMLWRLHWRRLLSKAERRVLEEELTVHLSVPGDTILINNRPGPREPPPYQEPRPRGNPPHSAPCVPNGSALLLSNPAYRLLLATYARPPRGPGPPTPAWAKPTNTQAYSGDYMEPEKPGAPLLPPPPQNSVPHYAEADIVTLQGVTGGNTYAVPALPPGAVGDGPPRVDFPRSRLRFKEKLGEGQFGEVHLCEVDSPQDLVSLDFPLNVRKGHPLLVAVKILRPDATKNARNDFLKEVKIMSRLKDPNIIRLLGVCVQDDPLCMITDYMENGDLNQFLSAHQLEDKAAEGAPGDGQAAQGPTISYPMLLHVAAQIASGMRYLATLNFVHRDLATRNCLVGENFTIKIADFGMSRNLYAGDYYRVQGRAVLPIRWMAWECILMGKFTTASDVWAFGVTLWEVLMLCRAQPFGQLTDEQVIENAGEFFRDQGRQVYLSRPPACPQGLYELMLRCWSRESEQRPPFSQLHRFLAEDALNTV

[5] = target: T2, Mast/stem cell growth factor receptor Kit; assay: Inhibition of c-Kit (unknown origin) using biotinylated HER2 peptide as substrate at 10 uM by time resolved fluorescence method
[6] = target: T3, Epithelial discoidin domain-containing receptor 1; assay: Inhibition of DDR1 (unknown origin) at 0.0015 uM after 1 hr by time resolved fluorescence method
[7] = target: T4, Discoidin domain-containing receptor 2 (Homo sapiens) (UniProt Q16832); assay: Inhibition of collagen I-induced DDR2 (unknown origin) phosphorylation expressed in HEK293 cells at 0.1 to 1 uM after 16 hrs by Western blotting; format: cell-based
T4 sequence (whole entry): T1 sequence (Q16832 whole entry)
How it was run: (§1)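 HEK293 cells stably transfected with either wild-type DDR2 or the I638F mutant, giving DDR2 overexpression. Cells were left unstimulated or stimulated with collagen I and treated with compound. DDR2 tyrosine phosphorylation (pY) was read out by immunoblot.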

[8] = system: T5, Discoidin domain-containing receptor 2 (Homo sapiens), Q16832 [I638F]; assay: Inhibition of collagen I-induced DDR2 I638F mutant (unknown origin) phosphorylation expressed in HEK293 cells at 0.1 to 1 uM after 16 hrs by Western blotting; format: cell-based; how it was run: as §1
T5 sequence (whole entry): T1 sequence (Q16832 whole entry) with I638F

[9] = Antiproliferative activity against human NCI-H2286 cells expressing DDR2 mutant after 72 hrs by alamar blue assay; format: functional, cell-based; details: NCI-H2286, 72 h
[10] = target: T3, Epithelial discoidin domain-containing receptor 1; assay: Inhibition of DDR1 (unknown origin) at 0.005 uM after 1 hr by time resolved fluorescence method
[11] = Clearance in Balb/C mouse at 1 mg/kg, iv and 5 mg/kg, po; format: ADME, organism-based; details: in vivo
[12] = Volume of distribution at steady state in Balb/C mouse at 1 mg/kg, iv and 5 mg/kg, po; format: ADME, organism-based; details: in vivo, read-out: Vdss
[13] = Half life in Balb/C mouse at 1 mg/kg, iv and 5 mg/kg, po; format: ADME, organism-based; details: in vivo
[14] = Oral bioavailability in Balb/C mouse at 5 mg/kg; format: ADME, organism-based; details: in vivo
[15] = target: T2, Mast/stem cell growth factor receptor Kit; assay: Inhibition of c-Kit (unknown origin) using biotinylated HER2 peptide as substrate at 3 uM by time resolved fluorescence method
[16] = Antiproliferative activity against human HCC366 cells expressing DDR2 mutant after 72 hrs by alamar blue assay; format: functional, cell-based; details: HCC366, 72 h
[17] = target: T2, Mast/stem cell growth factor receptor Kit; details: 0.003 uM
[18] = target: Proto-oncogene tyrosine-protein kinase Src (Homo sapiens) (UniProt P12931); assay: Inhibition of c-Src (unknown origin) using biotinylated HER2 peptide as substrate at 3 uM by time resolved fluorescence method
[19] = target: T1, Discoidin domain-containing receptor 2; assay: Inhibition of collagen I-induced DDR2 (unknown origin) phosphorylation expressed in HEK293 cells after 16 hrs by mesoscale discovery assay; format: cell-based
How it was run: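 HEK293 cells stably transfected to overexpress DDR2 (wild type or I638F mutant lines were generated), then stimulated with collagen I. Tyrosine-phosphorylated DDR2 was measured by MesoScale Discovery immunoassay and an EC50 was derived from the concentration–response.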

[20] = target: Proto-oncogene tyrosine-protein kinase Src (Homo sapiens) (UniProt P12931); assay: Inhibition of c-Src (unknown origin) using biotinylated HER2 peptide as substrate at 100 uM by time resolved fluorescence method
[21] = target: T4, Discoidin domain-containing receptor 2 (Homo sapiens); assay: Inhibition of DDR2 (unknown origin) at 100 uM after 1 hr by time resolved fluorescence method

`Cc1ccc(CNC(=O)Nc2ccccc2)cc1NC(=O)c1cnc2ccccn12` showed an IC50 [1] of 8.2 nM, an inhibition [2] of 54% and an IC50 [3] of 9.8 nM.

`Cc1ccc([C@@H](C)NC(=O)Nc2ccccc2)cc1NC(=O)c1cnc2ccccn12` gave an IC50 [1] of 1300 nM, an IC50 [4] of 1500 nM and an inhibition [5] of 47%.

`Cc1ccc([C@H](C)NC(=O)Nc2cccc(F)c2)cc1NC(=O)c1cnc2ccccn12` gave an IC50 [1] of 4.5 nM, an inhibition [6] of 54% and an inhibition [2] of 22%. For the same compound, the IC50 [3] was 140 nM.

For `Cc1cn(-c2cc(NC(=O)c3ccc(C)c(Nc4nccc(-c5cccnc5)n4)c3)cc(C(F)(F)F)c2)cn1` [NILOTINIB], the inhibition [7] was “Active”, the inhibition [8] was “Active” and the IC50 [9] was 1800 nM.

`Cc1ccc([C@H](C)Nc2nc3cc(F)ccc3o2)cc1NC(=O)c1cnc2ccccn12` showed an IC50 [1] of 6.1 nM, an inhibition [10] of 59% and an inhibition [2] of 52%. For the same compound, the IC50 [3] was 160 nM, the clearance [11] was 16.6 mL/min/kg and the Vd [12] was 1.9 L/kg. For the same compound, the half-life [13] was 1.8 h and the bioavailability [14] was 97%.

Work on `Cc1ccc([C@H](C)NC(=O)c2cccc(C(F)(F)F)c2)cc1NC(=O)c1cnc2ccccn12` yielded an IC50 [1] of 5.8 nM, an inhibition [6] of 44% and an inhibition [2] of 48%. The inhibition [15] was 49%, the clearance [11] was 2.99 mL/min/kg and the Vd [12] was 0.31 L/kg. The half-life [13] was 1.4 h and the bioavailability [14] was 55%.

For `CN1CCN(CCOc2cc(OC3CCOCC3)c3c(Nc4c(Cl)ccc5c4OCO5)ncnc3c2)CC1`, the inhibition [7] was “Active” and the inhibition [8] was “Active”.

In the case of `Cc1nc(Nc2ncc(C(=O)Nc3c(C)cccc3Cl)s2)cc(N2CCN(CCO)CC2)n1` [DASATINIB], the inhibition [6] is reported as 40%, the IC50 [9] is reported as 32 nM and the IC50 [16] is reported as 29 nM. For the same compound, the inhibition [17] was 90%.

In the case of `Cc1ccc(CNC(=O)Nc2cccc(F)c2)cc1NC(=O)c1cnc2ccccn12`, the IC50 [1] is reported as 3.3 nM, the inhibition [6] is reported as 54% and the inhibition [18] is reported as 40%. For the same compound, the IC50 [3] was 19 nM, the clearance [11] was 7.65 mL/min/kg and the Vd [12] was 0.42 L/kg. The half-life [13] was 0.83 h, the bioavailability [14] was 62% and the inhibition [7] was “Active”. The inhibition [8] was “Active”, the EC50 [19] was 8.7 nM and the IC50 [9] was greater than 10000 nM. It also gave an IC50 [16] greater than 10000 nM.

`O=C(NCc1cccc(NC(=O)c2cnc3ccccn23)c1)Nc1ccccc1` showed an IC50 [1] of 280 nM, an IC50 [4] of 150 nM and an inhibition [20] of 63%. It also gave an IC50 [3] of 180 nM.

Compound `Cc1ccc([C@H](C)NC(=O)Nc2ccccc2)cc1NC(=O)c1cnc2ccccn12` has an IC50 [1] of 8.1 nM, an IC50 [4] of 6 nM and an inhibition [2] of 4%. For the same compound, the IC50 [3] was 310 nM.

Compound `O=C(NCc1cccnc1)Nc1ccccc1Cl` has an inhibition [21] of 32% and an IC50 [4] greater than 100000 nM.

— ChEMBL document CHEMBL3608250, “Fragment-Based Discovery of Potent and Selective DDR1/2 Inhibitors” (ACS Med Chem Lett, 2015)
